In data set [1] the target is T1, Cytochrome P450 3A4 (Homo sapiens, UniProt P08684). The data set is described as follows: Drug level assessed as human recombinant CYP3A4-mediated compound formation treated with bosentan at 5 uM in presence of NADPH after 30 mins by LC-MS/MS analysis. Type of data set: ADME. The conditions noted are these: recombinant enzyme, 0.5 h. An outline of the steps: (§1)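 Substrate at 5 μM final in 100 mM potassium phosphate, pH 7.4, incubated with human liver microsomes or baculovirus-expressed recombinant CYP3A4, 2D6 or 2C9. Reaction started with 1 mM NADPH and run 0, 15 and 30 min at 37 °C. Stopped with ice-cold acetonitrile containing labetalol internal standard, then centrifuged. Supernatant analysed by LC-MS/MS on a C18 column at 40 °C. Blank was enzyme without substrate.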

Data set [2] in a line: Retention time of the compound. Type of data set: physicochemical.
Data set [3] is described as follows: Drug level in human liver microsomes treated with bosentan at 5 uM in presence of NADPH after 30 mins by LC-MS/MS analysis. In kind it is ADME. The following applies: 0.5 h. An outline of the steps:
as §1
Background: Microsomes from liver hold many membrane-bound enzymes, among them those of drug oxidation.

Data set [4] can be described thus: Metabolic stability in human liver microsomes assessed as parent compound remaining at 5 uM in presence of NADPH after 30 mins by LC-MS/MS analysis. Type of data set: ADME. The conditions noted are these: read-out: Stability. The procedure, abridged: (§2)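 Pooled human liver microsomes in 100 mM potassium phosphate, pH 7.4, with test compound at 5 μM final. Reaction started with 1 mM NADPH (final) and run at 37 °C in a shaking water bath for 0, 15 and 30 min. Stopped with an equal volume of ice-cold acetonitrile containing 0.6 μM labetalol as internal standard. Protein was spun out and the supernatant analysed by LC-MS/MS. Blank had no compound.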

The target of data set [5] is T1, Cytochrome P450 3A4. Briefly: Drug metabolism assessed as human recombinant CYP3A4-mediated metabolite formation by measuring parent compound remaining at 5 uM in presence of NADPH after 30 mins by LC-MS/MS analysis. In kind it is ADME. The conditions noted are these: recombinant enzyme, 0.5 h. An outline of the steps:
as §1

Data set [6] deals with T2, Cytochrome P450 2C9 (Homo sapiens, UniProt P11712). Briefly: Drug metabolism assessed as human recombinant CYP2C9-mediated formation of N-(6-ethoxy-5-(2-methoxyphenoxy)-2,2'-bipyrimidin-4-yl)-4-(1-hydroxy-2-methylpropan-2-yl)benzenesulfonamide at 5 uM in presence of NADPH after 30 mins by LC-MS/MS analysissss. Type of data set: ADME. The conditions noted are these: recombinant enzyme, 0.5 h. The procedure, abridged: as §1

Data set [7] concerns the target T2, Cytochrome P450 2C9. The data set is described as follows: Drug metabolism assessed as human recombinant CYP2C9-mediated metabolite formation by measuring parent compound remaining at 5 uM in presence of NADPH after 30 mins by LC-MS/MS analysis. Type of data set: ADME. The following applies: recombinant enzyme, 0.5 h. An outline of the steps:
as §1

Data set [8] addresses T1, Cytochrome P450 3A4. The data set is described as follows: Drug metabolism assessed as human recombinant CYP3A4-mediated formation of N-(6-ethoxy-5-(2-methoxyphenoxy)-2,2'-bipyrimidin-4-yl)-4-(1-hydroxy-2-methylpropan-2-yl)benzenesulfonamide at 5 uM in presence of NADPH after 30 mins by LC-MS/MS analysissss. Type of data set: ADME. The conditions noted are these: recombinant enzyme, 0.5 h. The procedure, abridged:
as §1

Data set [9] can be described thus: Drug metabolism in human liver microsomes assessed as formation of N-(6-ethoxy-5-(2-methoxyphenoxy)-2,2'-bipyrimidin-4-yl)-4-(1-hydroxy-2-methylpropan-2-yl)benzenesulfonamide at 5 uM in presence of NADPH after 30 mins by LC-MS/MS analysissss. Type of data set: ADME. The conditions noted are these: 0.5 h. An outline of the steps: as §2
The target in data set [10] is Cytochrome P450 2D6 (Homo sapiens, UniProt P10635). Briefly: Drug metabolism assessed as human recombinant CYP2D6-mediated metabolite formation by measuring parent compound remaining at 5 uM in presence of NADPH after 30 mins by LC-MS/MS analysis. Type of data set: ADME. The following applies: recombinant enzyme, 0.5 h. An outline of the steps: as §1
Data set [11] can be described thus: Drug level in human liver microsomes treated with 4-(1,1,1,3,3,3-Hexafluoro-2-methoxypropan-2-yl)-N-(6-(2-hydroxyethoxy)-5-(2-methoxyphenoxy)-2,2'-bipyrimidin-4-yl)benzenesulfonamide at 5 uM in presence of NADPH after 30 mins by LC-MS/MS analysis. Type of data set: ADME. The following applies: 0.5 h. The procedure, abridged: as §1
Data set [12] addresses T1, Cytochrome P450 3A4. The data set is described as follows: Drug level assessed as human recombinant CYP3A4-mediated compound formation treated with 4-(1,1,1,3,3,3-Hexafluoro-2-methoxypropan-2-yl)-N-(6-(2-hydroxyethoxy)-5-(2-methoxyphenoxy)-2,2'-bipyrimidin-4-yl)benzenesulfonamide at 5 uM in presence of NADPH after 30 mins by LC-MS/MS analysis. The conditions noted are these: recombinant enzyme, 0.5 h. Type of data set: ADME. An outline of the steps:
as §1

Each structure is given as a SMILES string.

T1 sequence (P08684 whole entry): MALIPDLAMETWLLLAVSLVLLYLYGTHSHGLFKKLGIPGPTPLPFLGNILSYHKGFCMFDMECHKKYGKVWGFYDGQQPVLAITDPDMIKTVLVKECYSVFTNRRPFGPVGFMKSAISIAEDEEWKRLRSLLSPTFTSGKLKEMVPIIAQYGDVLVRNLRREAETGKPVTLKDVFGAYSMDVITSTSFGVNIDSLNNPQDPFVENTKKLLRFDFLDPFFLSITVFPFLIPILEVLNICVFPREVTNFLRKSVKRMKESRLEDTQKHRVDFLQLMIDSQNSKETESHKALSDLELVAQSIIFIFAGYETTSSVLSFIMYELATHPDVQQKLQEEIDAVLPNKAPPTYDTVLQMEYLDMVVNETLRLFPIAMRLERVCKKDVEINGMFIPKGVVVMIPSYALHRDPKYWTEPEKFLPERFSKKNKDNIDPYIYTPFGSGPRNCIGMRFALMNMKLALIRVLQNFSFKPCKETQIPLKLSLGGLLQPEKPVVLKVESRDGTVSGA
T2 sequence (P11712 whole entry): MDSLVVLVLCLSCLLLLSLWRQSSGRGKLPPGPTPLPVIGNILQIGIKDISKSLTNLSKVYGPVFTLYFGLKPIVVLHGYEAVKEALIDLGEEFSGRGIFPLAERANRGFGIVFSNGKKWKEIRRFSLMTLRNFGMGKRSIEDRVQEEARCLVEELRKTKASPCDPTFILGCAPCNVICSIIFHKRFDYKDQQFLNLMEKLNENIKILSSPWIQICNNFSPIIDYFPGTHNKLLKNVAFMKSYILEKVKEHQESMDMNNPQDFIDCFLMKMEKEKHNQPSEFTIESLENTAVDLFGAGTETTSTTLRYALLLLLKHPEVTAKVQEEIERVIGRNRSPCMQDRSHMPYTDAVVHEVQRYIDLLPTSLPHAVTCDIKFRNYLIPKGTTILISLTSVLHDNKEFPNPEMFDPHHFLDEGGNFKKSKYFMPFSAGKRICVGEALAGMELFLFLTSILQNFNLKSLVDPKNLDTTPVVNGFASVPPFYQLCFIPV
Sequence of Cytochrome P450 2D6 (P10635 whole entry): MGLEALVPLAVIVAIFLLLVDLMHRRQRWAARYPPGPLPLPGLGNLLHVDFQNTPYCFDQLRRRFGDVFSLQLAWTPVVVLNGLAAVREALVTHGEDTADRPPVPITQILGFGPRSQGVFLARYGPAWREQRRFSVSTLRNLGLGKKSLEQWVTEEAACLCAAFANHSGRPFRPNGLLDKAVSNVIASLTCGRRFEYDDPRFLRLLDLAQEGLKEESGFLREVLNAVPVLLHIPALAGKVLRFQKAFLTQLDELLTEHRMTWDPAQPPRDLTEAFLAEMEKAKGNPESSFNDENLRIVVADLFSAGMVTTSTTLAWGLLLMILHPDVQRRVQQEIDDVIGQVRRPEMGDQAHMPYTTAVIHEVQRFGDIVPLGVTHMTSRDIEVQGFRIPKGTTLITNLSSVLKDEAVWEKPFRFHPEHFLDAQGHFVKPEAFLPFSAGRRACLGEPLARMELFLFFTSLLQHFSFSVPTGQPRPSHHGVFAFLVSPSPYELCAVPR

Take `CC(C)(C)c1ccc(S(=O)(=O)Nc2nc(-c3ncccn3)nc(OCCO)c2Oc2ccccc2O)cc1`: the Drug metabolism result in data set [1] and in data set [3] was “Metabolite_Detected” throughout. Moreover, in data set [2], the Retention_time is listed as 4.73 min.

As to `CC(C)(CO)c1ccc(S(=O)(=O)Nc2nc(-c3ncccn3)nc(OCCO)c2Oc2ccccc2O)cc1`, the Drug metabolism entry in data set [1] and in data set [3] was “Metabolite_Detected” in each case. The molecule further displayed a Retention_time in [2] of 4.16 min.

Turning to `CCOc1nc(-c2ncccn2)nc(NS(=O)(=O)c2ccc(C(C)(C)C)cc2)c1Oc1ccccc1OC`, the remaining at 0.5 h, 5 µM in [4] is 68.5%. The Stability in [5] is 15%; in data set [7] it was 99%; in data set [10], above 99%. The Retention_time in data set [2] came out at 5.96 min. The Drug metabolism entry in data set [6], in data set [8] and in [9] was “Metabolite_Detected” each time.

`COC(c1ccc(S(=O)(=O)Nc2nc(-c3ncccn3)nc(OCCO)c2Oc2ccccc2O)cc1)(C(F)(F)F)C(F)(F)F`: the Retention_time in [2] is 5.14 min. For the same molecule, the Drug metabolism result in data set [11] and in data set [12] was “Metabolite_Detected” each time.
